Data taken from ChEMBL document CHEMBL1151733, “Pirinixic acid derivatives as novel dual inhibitors of microsomal prostaglandin E2 synthase-1 and 5-lipoxygenase” (J Med Chem, 2008).
The source made the active and inactive calls. The rule behind the calls is not given here.

Columns and labels:
[1] = molecular target: T1, Prostaglandin G/H synthase 2 (Homo sapiens, UniProt P35354); assay: Inhibition of human recombinant COX2
T1 sequence (P35354 whole entry): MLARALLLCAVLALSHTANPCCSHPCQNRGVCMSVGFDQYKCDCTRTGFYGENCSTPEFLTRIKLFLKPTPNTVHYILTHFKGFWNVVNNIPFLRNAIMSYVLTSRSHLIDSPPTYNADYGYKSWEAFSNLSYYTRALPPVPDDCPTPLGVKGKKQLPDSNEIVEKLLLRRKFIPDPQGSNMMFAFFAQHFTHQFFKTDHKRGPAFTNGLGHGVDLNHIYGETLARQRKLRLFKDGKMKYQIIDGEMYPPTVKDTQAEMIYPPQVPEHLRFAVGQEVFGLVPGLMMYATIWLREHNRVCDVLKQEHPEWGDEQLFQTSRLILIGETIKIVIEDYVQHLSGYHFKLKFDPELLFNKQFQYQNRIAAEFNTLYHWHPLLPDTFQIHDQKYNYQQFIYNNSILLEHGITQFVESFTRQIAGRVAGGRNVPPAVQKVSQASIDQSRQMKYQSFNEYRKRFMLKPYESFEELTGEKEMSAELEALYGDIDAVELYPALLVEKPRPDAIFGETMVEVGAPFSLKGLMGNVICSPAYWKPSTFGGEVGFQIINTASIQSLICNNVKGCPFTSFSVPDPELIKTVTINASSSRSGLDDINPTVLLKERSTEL
How it was run: (§1)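 Ovine COX-1 (50 units) or human recombinant COX-2 (20 units) in 100 mM Tris pH 8 with 5 mM glutathione, 5 µM hemoglobin and 100 µM EDTA. Compound preincubation 5 min at 4 °C, then prewarming 60 s at 37 °C. AA added at 5 µM for COX-1 or 2 µM for COX-2, reacted 5 min at 37 °C. 12-HHT extracted and quantified by HPLC. Mean ± SE, n = 3.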

[2] = molecular target: T2, Prostaglandin E synthase (Homo sapiens) (UniProt O14684); assay: Inhibition of PGES1 in human A549 cell microsome assessed as PGE2 formation at 10 uM by cell-free assay relative to control; design: scale not given: the % may be the effect or the level left
T2 sequence (whole entry): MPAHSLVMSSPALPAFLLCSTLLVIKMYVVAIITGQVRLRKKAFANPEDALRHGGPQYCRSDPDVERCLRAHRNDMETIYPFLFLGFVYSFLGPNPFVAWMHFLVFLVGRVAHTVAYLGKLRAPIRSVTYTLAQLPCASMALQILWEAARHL
How it was run: (§2)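 Microsomes from A549 cells grown with IL-1β (1 ng/mL, 72 h), diluted in 0.1 M potassium phosphate pH 7.4 with 2.5 mM glutathione. Compound or DMSO added 15 min before PGH₂ (20 µM final). Reaction ran 1 min at 4 °C and was stopped with FeCl₂/citric acid. PGE₂ isolated by C18 SPE, then RP-HPLC with UV at 195 nm against 11β-PGE₂ internal standard.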

[3] = molecular target: T3, Polyunsaturated fatty acid 5-lipoxygenase (Homo sapiens) (UniProt P09917); assay: Inhibition of 5-LO in human PMNL cells at 10 uM relative to control; assay type: cell-based; design: scale not given: the % may be the effect or the level left
T3 sequence (whole entry): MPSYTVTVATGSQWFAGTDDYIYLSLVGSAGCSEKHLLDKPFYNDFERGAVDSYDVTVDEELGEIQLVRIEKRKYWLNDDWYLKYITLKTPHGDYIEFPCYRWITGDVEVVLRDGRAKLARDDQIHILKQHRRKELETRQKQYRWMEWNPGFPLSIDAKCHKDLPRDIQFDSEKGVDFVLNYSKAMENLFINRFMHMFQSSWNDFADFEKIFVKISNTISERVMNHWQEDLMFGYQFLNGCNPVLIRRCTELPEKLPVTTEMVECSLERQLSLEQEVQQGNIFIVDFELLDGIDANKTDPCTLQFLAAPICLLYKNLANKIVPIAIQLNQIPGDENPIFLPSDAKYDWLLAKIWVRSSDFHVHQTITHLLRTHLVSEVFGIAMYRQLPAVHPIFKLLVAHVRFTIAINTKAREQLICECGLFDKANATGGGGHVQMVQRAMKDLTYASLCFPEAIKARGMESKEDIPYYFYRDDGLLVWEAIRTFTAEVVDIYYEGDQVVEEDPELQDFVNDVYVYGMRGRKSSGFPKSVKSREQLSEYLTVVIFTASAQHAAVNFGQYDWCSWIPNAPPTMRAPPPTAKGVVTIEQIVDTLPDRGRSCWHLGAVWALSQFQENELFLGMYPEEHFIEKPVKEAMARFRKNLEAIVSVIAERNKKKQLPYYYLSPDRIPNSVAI
How it was run: (§3)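 Freshly isolated human PMNL from leukocyte concentrates of healthy donors, 5 × 10⁶ cells/mL in PBS pH 7.4 with 1 mg/mL glucose and 1 mM CaCl₂. Preincubated with compound 15 min at RT, then stimulated with 2.5 µM A23187 plus 20 µM AA for 10 min at 37 °C. Stopped with methanol; LTB₄, its all-trans isomers and 5-H(P)ETE quantified by HPLC with PGB₁ internal standard.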

[4] = molecular target: T4, Prostaglandin G/H synthase 1 (Ovis aries, UniProt P05979); assay: Inhibition of ovine COX1; how it was run: as §1
T4 sequence (P05979 whole entry): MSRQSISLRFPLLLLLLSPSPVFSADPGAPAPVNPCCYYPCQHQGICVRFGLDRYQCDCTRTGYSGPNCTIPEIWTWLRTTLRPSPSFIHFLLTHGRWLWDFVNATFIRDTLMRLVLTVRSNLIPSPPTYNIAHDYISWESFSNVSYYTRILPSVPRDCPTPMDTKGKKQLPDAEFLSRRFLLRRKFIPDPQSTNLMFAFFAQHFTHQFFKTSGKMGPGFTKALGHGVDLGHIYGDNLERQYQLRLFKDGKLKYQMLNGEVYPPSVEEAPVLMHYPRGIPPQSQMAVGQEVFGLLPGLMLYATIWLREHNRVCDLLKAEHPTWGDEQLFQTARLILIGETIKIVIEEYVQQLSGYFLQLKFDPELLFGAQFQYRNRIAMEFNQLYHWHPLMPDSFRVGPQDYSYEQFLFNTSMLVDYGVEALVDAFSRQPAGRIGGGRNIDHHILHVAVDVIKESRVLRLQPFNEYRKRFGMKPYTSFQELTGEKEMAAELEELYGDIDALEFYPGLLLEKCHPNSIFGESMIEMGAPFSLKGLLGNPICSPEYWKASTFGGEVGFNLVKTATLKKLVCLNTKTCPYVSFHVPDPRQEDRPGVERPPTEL

[5] = molecular target: T5, Polyunsaturated fatty acid 5-lipoxygenase (Homo sapiens, UniProt P09917); assay: Inhibition of 5-LO in PMNL cells; assay type: cell-based; how it was run: as §3
T5 sequence (P09917 whole entry): T3 sequence (whole entry)

[6] = molecular target: T6, Prostaglandin E synthase (Homo sapiens, UniProt O14684); assay: Inhibition of PGES1 in human A549 cell microsome assessed as PGE2 formation by cell-free assay; how it was run: as §2
T6 sequence (O14684 whole entry): T2 sequence (whole entry)

[7] = molecular target: T5, Polyunsaturated fatty acid 5-lipoxygenase; assay: Inhibition of human recombinant 5-LO expressed in Escherichia coli by cell-free assay
How it was run: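 Human 5-LO expressed in E. coli MV1190 (pT3-5LO) at 27 °C, partially purified from the 100000g lysate supernatant. Held in PBS pH 7.4 with 1 mM EDTA and 1 mM ATP with compound for 10 min at 4 °C, warmed 30 s at 37 °C, then started with 2 mM CaCl₂ plus 20 µM AA. After 10 min at 37 °C, stopped with cold methanol; products measured by HPLC.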

[8] = molecular target: T7, Prostaglandin G/H synthase 1 (Ovis aries) (UniProt P05979); assay: Inhibition of ovine COX1 assessed as remaining activity at 10 uM relative to control; how it was run: as §1
T7 sequence (whole entry): T4 sequence (P05979 whole entry)

[9] = molecular target: T8, Prostaglandin G/H synthase 2 (Homo sapiens) (UniProt P35354); assay: Inhibition of human recombinant COX2 assessed as remaining activity at 10 uM relative to control; how it was run: as §1
T8 sequence (whole entry): T1 sequence (P35354 whole entry)

Row | Structure (SMILES) | IC50 [1] [µM] | Activity [2] | Activity [3] [%] | IC50 [4] [µM] | IC50 [5] [µM] | IC50 [6] [µM] | IC50 [7] [µM] | Activity [8] [%] | Activity [9] [%]
1 | CCCCCCC(Sc1nc(Cl)cc(NCCOc2ccccc2)n1)C(=O)OCC (configuration not stated) | > 10 | 80.7% | 37.1 | > 10 |  |  |  |  | 
2 | CCCCCCC(Sc1nc(Cl)cc(Nc2cc(C)c(-c3ccccc3)cc2OC)n1)C(=O)O (configuration not stated) | > 10 | 24.9% | 3.1 | > 10 | 0.5 | 2.1 | 2 | 71.2 | 53.7
3 | CCCCCCC(Sc1nc(Cl)cc(Nc2ccc3ncccc3c2)n1)C(=O)O (configuration not stated) | > 10 | 59% |  | > 10 |  |  |  |  | 
4 | Cc1cccc(Nc2cc(Cl)nc(SC(C)C(=O)O)n2)c1C (configuration not stated) | > 10 | inactive |  | > 10 |  |  |  |  | 
5 | Cc1cccc(Nc2cc(Cl)nc(SCC(=O)O)n2)c1C [PIRINIXIC ACID] | > 10 | inactive |  | > 10 |  |  |  |  | 
6 | Cc1cccc(Nc2cc(Cl)nc(SC(C(=O)O)c3cccc4ccccc34)n2)c1C (configuration not stated) |  |  | 16.8 |  | 5 |  |  | 42.2 | 32.5
7 | CCCCC(Sc1nc(OCCc2ccccc2)cc(OCCc2ccccc2)n1)C(=O)O (configuration not stated) | > 10 | 43.1% | 2.7 | > 10 |  |  |  |  | 
8 | CCCCCC[C@H](Sc1nc(Cl)cc(Nc2ccc(-c3ccc(C#N)cc3)cc2)n1)C(=O)O | > 10 | 23% | 2.8 | > 10 |  |  | 1.5 |  | 
9 | CCCCCCC(Sc1nc(Cl)cc(Nc2ccc(-c3ccccc3)cc2)n1)C(=O)O (configuration not stated) | > 10 | 21.7% | 4.1 | > 10 | 0.7 | 1.6 | 1.5 | 52.3 | 57.1
10 | CCCCCCC(Sc1nc(Cl)cc(NCc2ccc(-c3ccccc3)cc2)n1)C(=O)O (configuration not stated) | > 10 | 21.8% | 3 | > 10 | 1 |  | 2 | 67.3 | 61.3
11 | CCCCCCC(Sc1nc(Cl)cc(Nc2cccc(C)c2C)n1)C(=O)OCC (configuration not stated) | > 10 | inactive |  | > 10 |  |  |  |  | 
12 | CCCCCCC(Sc1nc(Cl)cc(NCCc2ccccc2)n1)C(=O)O (configuration not stated) | > 10 | 70% | 16.1 | > 10 |  |  |  |  | 
13 | CCCCCCC(Sc1nc(Cl)cc(NCc2ccc3ncccc3c2)n1)C(=O)O (configuration not stated) | > 10 | 85.7% |  | > 10 |  |  |  |  | 
14 | CCCCCCC(Sc1nc(Cl)cc(NCCOc2ccccc2)n1)C(=O)O (configuration not stated) | > 10 | 79.9% | 28 | > 10 |  |  |  |  | 
15 | CCCCCCC(Sc1nc(Cl)cc(Nc2ccc(-c3ccc(C#N)cc3)cc2)n1)C(=O)O (configuration not stated) | > 10 | 26.1% | 2.7 | > 10 | 0.4 |  | 1.5 | 66 | 61.2
16 | CCCCCCC(Sc1nc(Cl)cc(Nc2cccc(C)c2C)n1)C(=O)O (configuration not stated) | > 10 | 31.9% |  | > 10 |  |  | 6.5 | 75.2 | 62
17 | CCCCCCC(Sc1nc(Cl)cc(Oc2ccc3ncccc3c2)n1)C(=O)O (configuration not stated) | > 10 | 67.4% |  | > 10 |  |  |  |  | 
18 | CCCCCCC(Sc1nc(Cl)cc(Nc2cc(OCC(F)(F)F)cc(OCC(F)(F)F)c2)n1)C(=O)O (configuration not stated) |  |  | 8 |  | 1.5 |  | 3 | 40 | 70.4
19 | CCCCC(Sc1nc(Cl)cc(Nc2cccc(C)c2C)n1)C(=O)O (configuration not stated) | > 10 | inactive |  | > 10 |  |  |  |  | 
20 | CC(=O)N(O)C/C=C/c1cccc(Oc2ccccc2)c1 | > 10 | inactive |  | > 10 |  |  |  |  | 
21 | CCCCCC[C@@H](Sc1nc(Cl)cc(Nc2ccc(-c3ccc(C#N)cc3)cc2)n1)C(=O)O | > 10 | 36.8% | 2.8 | > 10 |  |  | 0.8 |  | 
22 | CCCCC(Sc1nc(OCCc2ccccc2)cc(OCCc2ccccc2)n1)C(=O)OCC (configuration not stated) | > 10 | inactive | 80.1 | > 10 |  |  |  |  | 
23 | O=C(O)CSc1nc(OCCc2ccccc2)cc(OCCc2ccccc2)n1 | > 10 | 66.4% | 40.6 | > 10 |  |  |  |  | 
24 | CCCCCCC(Sc1nc(Cl)cc(NCc2ccc(-c3ccccc3)cc2)n1)C(=O)OCC (configuration not stated) | > 10 | inactive | 80.2 | > 10 |  |  |  |  | 
25 | Cc1cccc(Nc2cc(Cl)nc(SC(C)(C)C(=O)O)n2)c1C | > 10 | 83.8% |  | > 10 |  |  |  |  | 
26 | CCCCCCC(Sc1nc(Cl)cc(Nc2ccc3ncccc3c2)n1)C(=O)OCC (configuration not stated) | > 10 | 39.1% |  | > 10 |  | 5.6 |  | 69.5 | 61.7
27 | Cc1cccc(Nc2cc(Cl)nc(SC(C(=O)O)c3ccccc3)n2)c1C (configuration not stated) | > 10 | 74.6% |  | > 10 |  |  |  |  | 
28 | CCCCCCCCC(Sc1nc(Cl)cc(Nc2cccc(C)c2C)n1)C(=O)O (configuration not stated) | > 10 | 29.8% | 7 | > 10 |  |  |  |  | 
